Laboratory results reported in ChEMBL document CHEMBL1212734, “In vitro pharmacodynamics of levofloxacin and other aerosolized antibiotics under multiple conditions relevant to chronic pulmonary infection in cystic fibrosis” (2010).
≈ marks a conversion by molar mass, not a printed value.

Assays:
Assay type in all cases: functional
Pseudomonas aeruginosa [1] = experiment: Antibacterial activity against Pseudomonas aeruginosa ATCC 27853 assessed as time required for reduction of bacterial load to 3 log CFU/ml at 0.2 mg/ml up to 48 hrs by time-kill assay
Pseudomonas aeruginosa [2] = experiment: Antibacterial activity against Pseudomonas aeruginosa PA876 assessed as time required for reduction of bacterial load to 3 log CFU/ml at 0.6 mg/ml up to 48 hrs by time-kill assay
Summary of the method: (§1)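 Overnight cultures were diluted and grown at 37°C to OD600 ≈0.3, then set at 5 × 10^5–1 × 10^6 CFU/ml in 10 ml CAMHB. Drug was added at 0.2, 0.6 or 2.0 mg/ml, and cultures were shaken at 37°C. Samples taken at 0, 0.5, 1, 2, 4, 8 and 24 h were washed twice in CAMHB, diluted in saline and plated on Mueller-Hinton agar. Plates were incubated up to 48 h before colony counting.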

Pseudomonas aeruginosa [3] = experiment: Antibacterial activity against Pseudomonas aeruginosa PA881 assessed as time required for reduction of bacterial load to 3 log CFU/ml at 0.6 mg/ml up to 48 hrs by time-kill assay; summary of the method: as §1
Pseudomonas aeruginosa [4] = experiment: Antibacterial activity against Pseudomonas aeruginosa PA899 assessed as time required for reduction of bacterial load to 3 log CFU/ml at 0.2 mg/ml up to 48 hrs by time-kill assay; summary of the method: as §1
Pseudomonas aeruginosa [5] = experiment: Antibacterial activity against Pseudomonas aeruginosa PA5020 assessed as time required for reduction of bacterial load to 3 log CFU/ml at 0.6 mg/ml up to 48 hrs by time-kill assay; summary of the method: as §1
Pseudomonas aeruginosa [6] = experiment: Antibacterial activity against Pseudomonas aeruginosa ATCC 27853 assessed as inhibition of biofilm formation by microtiter plate reader assay
Pseudomonas aeruginosa [7] = experiment: Antibacterial activity against Pseudomonas aeruginosa PA1042 assessed as time required for reduction of bacterial load to 3 log CFU/ml at 0.2 mg/ml up to 48 hrs by time-kill assay; summary of the method: as §1
Pseudomonas aeruginosa [8] = experiment: Antibacterial activity against Pseudomonas aeruginosa PA1054 assessed as time required for reduction of bacterial load to 3 log CFU/ml at 0.6 mg/ml up to 48 hrs by time-kill assay; summary of the method: as §1
Pseudomonas aeruginosa [9] = experiment: Antibacterial activity against Pseudomonas aeruginosa PA899 assessed as time required for reduction of bacterial load to 3 log CFU/ml at 2 mg/ml up to 48 hrs by time-kill assay; summary of the method: as §1
Pseudomonas aeruginosa [10] = experiment: Antibacterial activity against Pseudomonas aeruginosa PA1054 assessed as inhibition of biofilm formation by microtiter plate reader assay; conditions: for MIC: Pseudomonas aeruginosa, PA1054
Summary of the method: (§2)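 Biofilms of cystic fibrosis P. aeruginosa isolates were grown and tested by a previously described method. The endpoint was the biofilm inhibitory concentration, the drug level that prevents biofilm cell growth, compared against planktonic broth-microdilution MICs.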

Pseudomonas aeruginosa [11] = experiment: Antibacterial activity against Pseudomonas aeruginosa PA5020 assessed as time required for reduction of bacterial load to 3 log CFU/ml at 0.2 mg/ml up to 48 hrs by time-kill assay; summary of the method: as §1
Pseudomonas aeruginosa [12] = experiment: Antibacterial activity against Pseudomonas aeruginosa PA5026 assessed as time required for reduction of bacterial load to 3 log CFU/ml at 2 mg/ml up to 48 hrs by time-kill assay; summary of the method: as §1
Pseudomonas aeruginosa [13] = experiment: Antibacterial activity against Pseudomonas aeruginosa PA1054 assessed as time required for reduction of bacterial load to 3 log CFU/ml at 2 mg/ml up to 48 hrs by time-kill assay; summary of the method: as §1
Pseudomonas aeruginosa [14] = experiment: Antibacterial activity against Pseudomonas aeruginosa PA5026 assessed as time required for reduction of bacterial load to 3 log CFU/ml at 0.6 mg/ml up to 48 hrs by time-kill assay; summary of the method: as §1
[15] = tested on: Achromobacter xylosoxidans; experiment: Antibacterial activity against Alcaligenes xylosoxidans by broth dilution method
Pseudomonas aeruginosa [16] = experiment: Antibacterial activity against Pseudomonas aeruginosa PA881 assessed as time required for reduction of bacterial load to 3 log CFU/ml at 2 mg/ml up to 48 hrs by time-kill assay; summary of the method: as §1
Pseudomonas aeruginosa [17] = experiment: Antibacterial activity against Pseudomonas aeruginosa PA899 assessed as time required for reduction of bacterial load to 3 log CFU/ml at 0.6 mg/ml up to 48 hrs by time-kill assay; summary of the method: as §1
Pseudomonas aeruginosa [18] = experiment: Antibacterial activity against Pseudomonas aeruginosa by broth dilution method
Summary of the method: (§3)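 Broth microdilution MIC per CLSI reference method; twofold serial dilutions in cation-adjusted Mueller-Hinton broth. […] Endpoint read by OD600 and confirmed visually.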

Pseudomonas aeruginosa [19] = experiment: Antibacterial activity against Pseudomonas aeruginosa ATCC 27853 assessed as time required for reduction of bacterial load to 3 log CFU/ml at 0.6 mg/ml up to 48 hrs by time-kill assay
Pseudomonas aeruginosa [20] = experiment: Antibacterial activity against Pseudomonas aeruginosa PA861 by broth dilution method; summary of the method: as §3
Pseudomonas aeruginosa [21] = experiment: Antibacterial activity against Pseudomonas aeruginosa PA5020 by broth dilution method
Pseudomonas aeruginosa [22] = experiment: Antibacterial activity against Pseudomonas aeruginosa PA861 assessed as time required for reduction of bacterial load to 3 log CFU/ml at 0.6 mg/ml up to 48 hrs by time-kill assay; summary of the method: as §1
Pseudomonas aeruginosa [23] = experiment: Antibacterial activity against Pseudomonas aeruginosa PA5063 assessed as inhibition of biofilm formation by microtiter plate reader assay; summary of the method: as §2
Staphylococcus aureus = experiment: Antibacterial activity against methicillin-sensitive Staphylococcus aureus by broth dilution method
Pseudomonas aeruginosa [24] = experiment: Antibacterial activity against Pseudomonas aeruginosa ATCC 27853 assessed as time required for reduction of bacterial load to 3 log CFU/ml at 2 mg/ml up to 48 hrs by time-kill assay
Pseudomonas aeruginosa [25] = experiment: Antibacterial activity against Pseudomonas aeruginosa PA880 assessed as time required for reduction of bacterial load to 3 log CFU/ml at 0.6 mg/ml up to 48 hrs by time-kill assay; summary of the method: as §1
Pseudomonas aeruginosa [26] = experiment: Antibacterial activity against Pseudomonas aeruginosa PA1022 assessed as time required for reduction of bacterial load to 3 log CFU/ml at 0.2 mg/ml up to 48 hrs by time-kill assay; summary of the method: as §1
Pseudomonas aeruginosa [27] = experiment: Antibacterial activity against Pseudomonas aeruginosa PA1036 assessed as time required for reduction of bacterial load to 3 log CFU/ml at 2 mg/ml up to 48 hrs by time-kill assay; summary of the method: as §1
Pseudomonas aeruginosa [28] = experiment: Antibacterial activity against Pseudomonas aeruginosa PA5020 assessed as time required for reduction of bacterial load to 3 log CFU/ml at 2 mg/ml up to 48 hrs by time-kill assay; summary of the method: as §1
Pseudomonas aeruginosa [29] = experiment: Antibacterial activity against Pseudomonas aeruginosa PA5043 assessed as time required for reduction of bacterial load to 3 log CFU/ml at 0.2 mg/ml up to 48 hrs by time-kill assay; summary of the method: as §1
[30] = tested on: Stenotrophomonas maltophilia; experiment: Antibacterial activity against Stenotrophomonas maltophilia by broth dilution method
Pseudomonas aeruginosa [31] = experiment: Antibacterial activity against Pseudomonas aeruginosa PA1054 by broth dilution method; summary of the method: as §3
Pseudomonas aeruginosa [32] = experiment: Antibacterial activity against Pseudomonas aeruginosa PA5043 assessed as inhibition of biofilm formation by microtiter plate reader assay; summary of the method: as §2
Pseudomonas aeruginosa [33] = experiment: Antibacterial activity against Pseudomonas aeruginosa PA899 by broth dilution method; summary of the method: as §3

SMILES	Time (Pseudomonas aeruginosa [1])	Time (Pseudomonas aeruginosa [2])	Time (Pseudomonas aeruginosa [3])	Time (Pseudomonas aeruginosa [4])	Time (Pseudomonas aeruginosa [5]) [h]	BBC (Pseudomonas aeruginosa [6]) [µg/mL]	Time (Pseudomonas aeruginosa [7])	Time (Pseudomonas aeruginosa [8])	Time (Pseudomonas aeruginosa [9])	BBC (Pseudomonas aeruginosa [10]) [µg/mL]	Time (Pseudomonas aeruginosa [11]) [h]	Time (Pseudomonas aeruginosa [12])	Time (Pseudomonas aeruginosa [13])	Time (Pseudomonas aeruginosa [14])	MIC50 [15] [µg/mL]	MIC90 [15] [µg/mL]	Time (Pseudomonas aeruginosa [16])	Time (Pseudomonas aeruginosa [17])	MIC50 (Pseudomonas aeruginosa [18]) [µg/mL]	MIC90 (Pseudomonas aeruginosa [18]) [µg/mL]	other results
C[C@H]1[C@H](NC(=O)/C(=N\OC(C)(C)C(=O)O)c2csc(N)n2)C(=O)N1S(=O)(=O)O [AZTREONAM]	24 h	>24 h	8 h	>24 h	>24	>256	8 h	24 h	24 h	>64	>24	>24 h	24 h	>24 h	64 (≈ 147 µM)	> 128	8 h	24 h	4 (≈ 9.19 µM)	128 (≈ 294 µM)	MIC (Pseudomonas aeruginosa [10]): 4 µg/mL (≈ 9.19 µM); Time (Pseudomonas aeruginosa [19]): 24 h; MIC (Pseudomonas aeruginosa [20]): 128 µg/mL (≈ 294 µM); MIC (Pseudomonas aeruginosa [21]): 64 µg/mL (≈ 147 µM); Time (Pseudomonas aeruginosa [22]): >24 h; BBC (Pseudomonas aeruginosa [23]): >256 µg/mL; MIC50 (Staphylococcus aureus): > 128 µg/mL; MIC90 (Staphylococcus aureus): > 128 µg/mL; Time (Pseudomonas aeruginosa [24]): 24 h; Time (Pseudomonas aeruginosa [25]): 4 h; Time (Pseudomonas aeruginosa [26]): >24 h; Time (Pseudomonas aeruginosa [27]): 24 h; Time (Pseudomonas aeruginosa [28]): 24 h; Time (Pseudomonas aeruginosa [29]): 8 h; MIC50 [30]: > 128 µg/mL; MIC90 [30]: > 128 µg/mL; MIC (Pseudomonas aeruginosa [31]): 8 µg/mL (≈ 18.4 µM); BBC (Pseudomonas aeruginosa [32]): >64 µg/mL; MIC (Pseudomonas aeruginosa [33]): 8 µg/mL (≈ 18.4 µM)
C[C@H]1COc2c(N3CCN(C)CC3)c(F)cc3c(=O)c(C(=O)O)cn1c23.C[C@H]1COc2c(N3CCN(C)CC3)c(F)cc3c(=O)c(C(=O)O)cn1c23.O [LEVOFLOXACIN]	<=0.5 hr	<=0.5 hr	<=0.5 hr	<=0.5 hr	4	2	<=0.5 hr	<=0.5 hr	<=0.5 hr	1	4	<=0.5 hr	<=0.5 hr	<=0.5 hr	4	16	<=0.5 hr	<=0.5 hr	2	8	Time (Pseudomonas aeruginosa [19]): <=0.5 hr; MIC (Pseudomonas aeruginosa [20]): 32 µg/mL; MIC (Pseudomonas aeruginosa [21]): 16 µg/mL; Time (Pseudomonas aeruginosa [22]): <=0.5 hr; BBC (Pseudomonas aeruginosa [23]): 1 µg/mL; MIC50 (Staphylococcus aureus): 0.125 µg/mL; MIC90 (Staphylococcus aureus): 0.25 µg/mL; Time (Pseudomonas aeruginosa [24]): <=0.5 hr; Time (Pseudomonas aeruginosa [25]): <=0.5 hr; Time (Pseudomonas aeruginosa [26]): <=0.5 hr; Time (Pseudomonas aeruginosa [27]): <=0.5 hr; Time (Pseudomonas aeruginosa [28]): 2 h; Time (Pseudomonas aeruginosa [29]): <=0.5 hr; MIC50 [30]: 2 µg/mL; MIC90 [30]: 8 µg/mL; MIC (Pseudomonas aeruginosa [31]): 0.5 µg/mL; BBC (Pseudomonas aeruginosa [32]): 1 µg/mL; MIC (Pseudomonas aeruginosa [33]): 0.5 µg/mL
NC[C@H]1O[C@H](O[C@H]2[C@H](O)[C@@H](O[C@H]3O[C@H](CO)[C@@H](O)[C@H](N)[C@H]3O)[C@H](N)C[C@@H]2N)[C@H](N)C[C@@H]1O [TOBRAMYCIN]	<=0.5 hr	4 h	<=0.5 hr	<=0.5 hr	2	1	1 h	<=0.5 hr	<=0.5 hr	1	4	<=0.5 hr	<=0.5 hr	1 h	> 32	> 32	<=0.5 hr	<=0.5 hr	2 (≈ 4.28 µM)	> 32	MIC (Pseudomonas aeruginosa [10]): 1 µg/mL (≈ 2.14 µM); Time (Pseudomonas aeruginosa [19]): <=0.5 hr; MIC (Pseudomonas aeruginosa [20]): 16 µg/mL (≈ 34.2 µM); MIC (Pseudomonas aeruginosa [21]): 8 µg/mL (≈ 17.1 µM); Time (Pseudomonas aeruginosa [22]): 8 h; BBC (Pseudomonas aeruginosa [23]): 2 µg/mL; MIC50 (Staphylococcus aureus): 0.125 µg/mL (≈ 0.267 µM); MIC90 (Staphylococcus aureus): 32 µg/mL (≈ 68.4 µM); Time (Pseudomonas aeruginosa [24]): <=0.5 hr; Time (Pseudomonas aeruginosa [25]): <=0.5 hr; Time (Pseudomonas aeruginosa [26]): 4 h; Time (Pseudomonas aeruginosa [27]): <=0.5 hr; Time (Pseudomonas aeruginosa [28]): 2 h; Time (Pseudomonas aeruginosa [29]): 2 h; MIC50 [30]: > 32 µg/mL; MIC90 [30]: > 32 µg/mL; MIC (Pseudomonas aeruginosa [31]): 0.25 µg/mL (≈ 0.535 µM); BBC (Pseudomonas aeruginosa [32]): 8 µg/mL; MIC (Pseudomonas aeruginosa [33]): 0.25 µg/mL (≈ 0.535 µM)
